Results from ChEMBL document CHEMBL3860043, “Non-Acidic Free Fatty Acid Receptor 4 Agonists with Antidiabetic Activity” (J Med Chem, 2016).
Converted amounts (≈) assume the structure as drawn. The source made the active and inactive calls. The calls are words filed in the database; no cut-off is given here.

Molecular target: T1, Free fatty acid receptor 1 (Homo sapiens, UniProt O14842)
Assay: Antagonist activity against human FFA1 expressed in human Flp-In T-REx293 cells assessed as as reduction in 300 nM TUG424-induced response by Fura2-AM dye based calcium mobilization assay relative to untreated control
Assay type: functional, cell-based
Conditions: not given
Procedure, shortened: (§1)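 Flp-In T-REx 293 cells with inducible human FFA1, seeded at 50000 cells/well and induced with 100 ng/ml doxycycline after 3-4 h adherence. Next day loaded with Fura2-AM for 45 min, washed, then preincubated 15 min in HBSS with test ligand before 300 nM agonist challenge. Fura2 340:380 ratio change read at 510 nm emission. Inhibition expressed as % reduction of the agonist response.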

T1 sequence (O14842 whole entry): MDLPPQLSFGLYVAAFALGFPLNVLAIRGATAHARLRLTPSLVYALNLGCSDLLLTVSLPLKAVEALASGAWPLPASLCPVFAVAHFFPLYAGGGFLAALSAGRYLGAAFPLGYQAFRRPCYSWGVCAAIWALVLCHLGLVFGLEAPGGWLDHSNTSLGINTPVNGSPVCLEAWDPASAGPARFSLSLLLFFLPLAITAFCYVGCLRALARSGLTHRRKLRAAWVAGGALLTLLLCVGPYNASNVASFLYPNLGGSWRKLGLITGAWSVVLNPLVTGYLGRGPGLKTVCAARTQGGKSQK

Structure (SMILES)	Imax [%]
CCCCc1ccc(NS(=O)(=O)c2ccc(F)cc2)cc1	68
O=S1(=O)c2ccccc2CN1c1cc(F)cc(OCc2ccccc2)c1	36
N#Cc1ccc(Oc2cc(F)cc(N3Cc4ccccc4S3(=O)=O)c2)cc1	43
O=S1(=O)c2ccccc2CN1c1cc(F)cc(Oc2ccccc2)c1	47
Cc1cccc(Oc2cc(F)cc(N3Cc4ccccc4S3(=O)=O)c2)c1	51
Cc1ccccc1Oc1cc(F)cc(N2Cc3ccccc3S2(=O)=O)c1	71
N#CCc1cccc(Oc2cc(F)cc(N3Cc4ccccc4S3(=O)=O)c2)c1	44
O=S1(=O)c2ccccc2CN1c1cccc(Oc2ccccc2)c1	39
Cc1ccc(Oc2cc(F)cc(N3Cc4ccccc4S3(=O)=O)c2)cc1	52
Cc1ccc(S(=O)(=O)Nc2ccc(Oc3ccccc3)cc2)cc1	100
O=S(=O)(Nc1ccc(Oc2ccccc2)cc1)c1ccc(F)cc1	95
N#Cc1cccc(Oc2cc(F)cc(N3Cc4ccccc4S3(=O)=O)c2)c1	52
CN(c1ccc(Oc2ccccc2)cc1)S(=O)(=O)c1ccc(F)cc1	57

Test system: not listed separately
Assay: Solubility in FaSSIF solution
Assay type: physicochemical
Conditions: not given

Structure (SMILES)	solubility [µM]
O=S1(=O)c2ccccc2CN1c1cc(Cl)cc(Oc2ccccn2)c1	0.9 (≈ 0.336 µg/mL)

Molecular target: T1, Free fatty acid receptor 1
Assay: Antagonist activity against human FFA1 expressed in human Flp-In T-REx293 cells assessed as as reduction in TUG424-induced response by Fura2-AM dye based calcium mobilization assay
Assay type: functional, cell-based
Conditions: not given
Procedure, shortened: as §1

Structure (SMILES)	IC50 [nM]
CCCCc1ccc(NS(=O)(=O)c2ccc(F)cc2)cc1	8130
O=S1(=O)c2ccccc2CN1c1cc(F)cc(OCc2ccccc2)c1	2450
N#Cc1ccc(Oc2cc(F)cc(N3Cc4ccccc4S3(=O)=O)c2)cc1	617
O=S1(=O)c2ccccc2CN1c1cc(F)cc(Oc2ccccc2)c1	3890
O=S1(=O)c2ccccc2CN1c1cc(F)cc(Oc2ccncc2)c1	> 100000
O=S1(=O)c2ccccc2CN1c1cccc(Oc2ccccn2)c1	> 100000
N#Cc1ccccc1Oc1cc(F)cc(N2Cc3ccccc3S2(=O)=O)c1	> 100000
Cc1cccc(Oc2cc(F)cc(N3Cc4ccccc4S3(=O)=O)c2)c1	25100
Cc1ccccc1Oc1cc(F)cc(N2Cc3ccccc3S2(=O)=O)c1	44700
N#CCc1cccc(Oc2cc(F)cc(N3Cc4ccccc4S3(=O)=O)c2)c1	20000
O=S1(=O)c2ccccc2CN1c1cccc(Oc2ccccc2)c1	174
Cc1ccc(Oc2cc(F)cc(N3Cc4ccccc4S3(=O)=O)c2)cc1	2880
Cc1ccc(S(=O)(=O)Nc2ccc(Oc3ccccc3)cc2)cc1	10000
O=S(=O)(Nc1ccc(Oc2ccccc2)cc1)c1ccc(F)cc1	12900
N#Cc1cccc(Oc2cc(F)cc(N3Cc4ccccc4S3(=O)=O)c2)c1	3390
O=S1(=O)c2ccccc2CN1c1cc(F)cc(Oc2cccnc2)c1	> 100000
CN(c1ccc(Oc2ccccc2)cc1)S(=O)(=O)c1ccc(F)cc1	10700

Test system: not listed separately
Assay: Lipophilicity, log D of the compound at pH 7.4
Assay type: physicochemical
Conditions: buffer

Structure (SMILES)	logD
O=S1(=O)c2ccccc2CN1c1cc(F)cc(Oc2cccnc2)c1	3.12

Molecular target: T2, Free fatty acid receptor 4 (Homo sapiens) (UniProt Q5NUL3)
T2 sequence (whole entry): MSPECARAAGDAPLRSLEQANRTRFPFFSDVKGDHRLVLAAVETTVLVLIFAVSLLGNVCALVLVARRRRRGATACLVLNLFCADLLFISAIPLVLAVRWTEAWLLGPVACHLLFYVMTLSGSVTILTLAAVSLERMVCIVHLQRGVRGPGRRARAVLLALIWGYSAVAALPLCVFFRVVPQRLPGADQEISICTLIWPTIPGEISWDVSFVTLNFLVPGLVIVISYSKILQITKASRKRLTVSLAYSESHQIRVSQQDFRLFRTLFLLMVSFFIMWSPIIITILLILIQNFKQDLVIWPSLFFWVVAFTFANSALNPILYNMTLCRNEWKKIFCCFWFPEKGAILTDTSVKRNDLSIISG
Assay: Agonist activity at human FFA4 expressed in human Flp-In T-REx293 cells by Fura2-AM dye based calcium mobilization assay relative to 100 uM […]
Assay type: functional, cell-based
Conditions: not given
Procedure, shortened: (§2)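 Flp-In T-REx 293 cells with doxycycline-inducible human FFA4 seeded at 50000 cells/well and induced overnight with 100 ng/ml doxycycline. Loaded with Fura2-AM for 45 min, washed three times in HBSS, equilibrated 15 min, then ligand added. Emission at 510 nm with 340/380 nm excitation; response is the change in 340:380 ratio. Efficacy relative to 100 µM reference agonist; 2-4 independent experiments, sigmoidal fits.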

Structure (SMILES)	Emax [%]
N#Cc1ccc(Oc2cc(F)cc(N3Cc4ccccc4S3(=O)=O)c2)cc1	29
O=S1(=O)c2ccccc2CN1c1cc(F)cc(Oc2ccccc2)c1	78
O=S1(=O)c2ccccc2CN1c1cc(F)cc(Oc2ccncc2)c1	120
O=S1(=O)c2ccccc2CN1c1cccc(Oc2ccccn2)c1	93
Cc1cccc(Oc2cc(F)cc(N3Cc4ccccc4S3(=O)=O)c2)c1	14
O=S1(=O)c2ccccc2CN1c1cccc(Oc2ccccc2)c1	105
O=S1(=O)c2ccccc2CN1c1cc(Cl)cc(Oc2ccccn2)c1	78
Cc1ccc(Oc2cc(F)cc(N3Cc4ccccc4S3(=O)=O)c2)cc1	38
O=S1(=O)c2ccccc2CN1c1cc(F)cc(Oc2cccnc2)c1	115

Test system: not listed separately
Assay: Solubility in PBS buffer
Assay type: physicochemical
Conditions: not given

Structure (SMILES)	solubility [µM]
O=S1(=O)c2ccccc2CN1c1cc(Cl)cc(Oc2ccccn2)c1	0.1 (≈ 0.0373 µg/mL)
O=S1(=O)c2ccccc2CN1c1cc(F)cc(Oc2cccnc2)c1	11 (≈ 3.92 µg/mL)

Test system: Mus musculus
Assay: Reduction in plasma glucose level in mouse at 10 mg/kg, po dosed 15 mins before oral glucose challenge by OGTT method
Assay type: functional, organism-based
Conditions: not given
Procedure, shortened: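 Mice fasted 5 h and given compound orally at 10 mg/kg, 15 min before an oral glucose load of 3 g/kg. Tail-tip blood sampled under local anesthetic 30 min before and immediately before the load, and at 30, 60, 90, 120 and 180 min after it. Glucose measured in duplicate by glucose oxidase colorimetric assay; n=6 mice per group.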

Structure (SMILES)	Activity
O=S1(=O)c2ccccc2CN1c1cc(F)cc(Oc2cccnc2)c1	Active

Molecular target: T3, Free fatty acid receptor 4 (Mus musculus, UniProt Q7TMA4)
T3 sequence (Q7TMA4 whole entry): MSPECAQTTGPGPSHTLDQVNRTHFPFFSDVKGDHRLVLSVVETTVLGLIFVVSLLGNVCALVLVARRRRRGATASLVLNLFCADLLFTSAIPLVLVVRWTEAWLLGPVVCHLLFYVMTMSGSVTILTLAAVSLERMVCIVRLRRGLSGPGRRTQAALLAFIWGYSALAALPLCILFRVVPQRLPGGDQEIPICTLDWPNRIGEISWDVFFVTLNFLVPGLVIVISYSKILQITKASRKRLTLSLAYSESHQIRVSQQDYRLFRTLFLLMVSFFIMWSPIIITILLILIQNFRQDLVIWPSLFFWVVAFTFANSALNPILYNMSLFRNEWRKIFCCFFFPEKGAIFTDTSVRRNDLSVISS
Assay: Agonist activity mouse FFA4 by Gq-dependent calcium mobilization assay
Assay type: functional
Conditions: not given

Structure (SMILES)	EC50 [nM]
O=S1(=O)c2ccccc2CN1c1cc(Cl)cc(Oc2ccccn2)c1	72.4
O=S1(=O)c2ccccc2CN1c1cc(F)cc(Oc2cccnc2)c1	83.2

Molecular target: T4, Free fatty acid receptor 4 (Homo sapiens, UniProt Q5NUL3)
T4 sequence (Q5NUL3 whole entry): T2 sequence (whole entry)
Assay: Agonist activity at human FFA4 expressed in human Flp-In T-REx293 cells by Fura2-AM dye based calcium mobilization assay
Assay type: functional, cell-based
Conditions: not given
Procedure, shortened: as §2

Structure (SMILES)	EC50 [nM]
N#Cc1ccc(Oc2cc(F)cc(N3Cc4ccccc4S3(=O)=O)c2)cc1	2340
O=S1(=O)c2ccccc2CN1c1cc(F)cc(Oc2ccccc2)c1	380
O=S1(=O)c2ccccc2CN1c1cc(F)cc(Oc2ccncc2)c1	1700
O=S1(=O)c2ccccc2CN1c1cccc(Oc2ccccn2)c1	1020
Cc1cccc(Oc2cc(F)cc(N3Cc4ccccc4S3(=O)=O)c2)c1	4470
O=S1(=O)c2ccccc2CN1c1cccc(Oc2ccccc2)c1	209
O=S1(=O)c2ccccc2CN1c1cc(Cl)cc(Oc2ccccn2)c1	38.9
Cc1ccc(Oc2cc(F)cc(N3Cc4ccccc4S3(=O)=O)c2)cc1	1100
O=S1(=O)c2ccccc2CN1c1cc(F)cc(Oc2cccnc2)c1	302

Molecular target: T4, Free fatty acid receptor 4
Assay: Agonist activity at C-terminal YFP-tagged human FFA4 expressed in HEK293 cells in presence of coelentrazine h by BRET based beta-arrestin-2 interaction assay
Assay type: cell-based
Conditions: not given
Procedure, shortened: (§3)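 HEK293 cells co-transfected with C-terminal eYFP-fused human FFA4 and β-arrestin-2–Renilla luciferase; plated 24 h post-transfection, used 24 h later. After an HBSS wash, coelenterazine h (2.5 µM) for 15 min, with ligands present for the final 5 min, 37 °C. BRET taken as the 535/475 nm emission ratio. Efficacy relative to 100 µM reference agonist. Three-parameter sigmoidal fits; mean ± S.E. of 2-4 independent experiments.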

Structure (SMILES)	EC50 [nM]
O=S1(=O)c2ccccc2CN1c1cc(F)cc(Oc2ccccc2)c1	< 10000

Same assay, conditions: read-out: EC50

Structure (SMILES)	EC50 [nM]
O=S1(=O)c2ccccc2CN1c1cc(Cl)cc(Oc2ccccn2)c1	40

Same assay, conditions: read-out: pEC50 (converted)

Structure (SMILES)	EC50 [nM]
CCCCc1ccc(NS(=O)(=O)c2ccc(F)cc2)cc1	5370
O=S1(=O)c2ccccc2CN1c1cc(F)cc(OCc2ccccc2)c1	> 100000
N#Cc1ccc(Oc2cc(F)cc(N3Cc4ccccc4S3(=O)=O)c2)cc1	1660
O=S1(=O)c2ccccc2CN1c1cc(F)cc(Oc2ccccc2)c1	234
O=C1c2ccccc2C(=O)N1c1cc(F)cc(Oc2cccnc2)c1	5010
O=S1(=O)c2ccccc2CN1c1cc(F)cc(Oc2ccncc2)c1	1260
O=S1(=O)c2ccccc2CN1c1cccc(Oc2ccccn2)c1	1550
N#Cc1ccccc1Oc1cc(F)cc(N2Cc3ccccc3S2(=O)=O)c1	16200
O=S(=O)(Nc1cc(F)cc(Oc2cccnc2)c1)c1ccc(F)cc1	16600
Cc1cccc(Oc2cc(F)cc(N3Cc4ccccc4S3(=O)=O)c2)c1	2630
Cc1ccccc1Oc1cc(F)cc(N2Cc3ccccc3S2(=O)=O)c1	2690
N#CCc1cccc(Oc2cc(F)cc(N3Cc4ccccc4S3(=O)=O)c2)c1	5250
O=S1(=O)c2ccccc2CN1c1cccc(Oc2ccccc2)c1	245
COc1ccc(S(=O)(=O)Nc2c(C)cc(C)cc2C)cc1	490
O=S1(=O)c2ccccc2CN1c1cc(Cl)cc(Oc2ccccn2)c1	138
Cc1ccc(Oc2cc(F)cc(N3Cc4ccccc4S3(=O)=O)c2)cc1	437
O=S(=O)(Nc1ccc(Oc2ccccc2)cc1)c1ccc(F)cc1	3550
N#Cc1cccc(Oc2cc(F)cc(N3Cc4ccccc4S3(=O)=O)c2)c1	5750
O=S1(=O)c2ccccc2CN1c1cc(F)cc(Oc2cccnc2)c1	437

Molecular target: T1, Free fatty acid receptor 1
Assay: Antagonist activity against human FFA1 expressed in human Flp-In T-REx293 cells assessed as as reduction in TUG770-induced response by Fura2-AM dye based calcium mobilization assay
Assay type: functional, cell-based
Conditions: not given
Procedure, shortened: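 Antagonism measured in FFA1 Ca2+ mobilization with 20 nM TUG-770 as the stimulating agonist. Test ligand preincubated 15 min in HBSS before agonist addition. Read-out is the change in Fura2 340:380 ratio at 510 nm emission.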

Structure (SMILES)	IC50 [nM]
O=S1(=O)c2ccccc2CN1c1cc(Cl)cc(Oc2ccccn2)c1	> 100000

Molecular target: T2, Free fatty acid receptor 4 (Homo sapiens)
Assay: Agonist activity at C-terminal YFP-tagged human FFA4 expressed in HEK293 cells in presence of coelentrazine h by BRET based beta-arrestin-2 interaction assay relative to 100 uM […]
Assay type: cell-based
Conditions: not given
Procedure, shortened: as §3

Structure (SMILES)	Emax [%]
CCCCc1ccc(NS(=O)(=O)c2ccc(F)cc2)cc1	76
N#Cc1ccc(Oc2cc(F)cc(N3Cc4ccccc4S3(=O)=O)c2)cc1	87
O=S1(=O)c2ccccc2CN1c1cc(F)cc(Oc2ccccc2)c1	101
O=C1c2ccccc2C(=O)N1c1cc(F)cc(Oc2cccnc2)c1	45
O=S1(=O)c2ccccc2CN1c1cc(F)cc(Oc2ccncc2)c1	97
O=S1(=O)c2ccccc2CN1c1cccc(Oc2ccccn2)c1	102
N#Cc1ccccc1Oc1cc(F)cc(N2Cc3ccccc3S2(=O)=O)c1	76
O=S(=O)(Nc1cc(F)cc(Oc2cccnc2)c1)c1ccc(F)cc1	39
Cc1cccc(Oc2cc(F)cc(N3Cc4ccccc4S3(=O)=O)c2)c1	87
Cc1ccccc1Oc1cc(F)cc(N2Cc3ccccc3S2(=O)=O)c1	42
N#CCc1cccc(Oc2cc(F)cc(N3Cc4ccccc4S3(=O)=O)c2)c1	57
O=S1(=O)c2ccccc2CN1c1cccc(Oc2ccccc2)c1	95
COc1ccc(S(=O)(=O)Nc2c(C)cc(C)cc2C)cc1	82
O=S1(=O)c2ccccc2CN1c1cc(Cl)cc(Oc2ccccn2)c1	113
Cc1ccc(Oc2cc(F)cc(N3Cc4ccccc4S3(=O)=O)c2)cc1	91
O=S(=O)(Nc1ccc(Oc2ccccc2)cc1)c1ccc(F)cc1	52
N#Cc1cccc(Oc2cc(F)cc(N3Cc4ccccc4S3(=O)=O)c2)c1	83
O=S1(=O)c2ccccc2CN1c1cc(F)cc(Oc2cccnc2)c1	107
